Test results taken from ChEMBL document CHEMBL1833911, “Diastereoselective synthesis and bioactivity of long-chain anti-2-amino-3-alkanols” (Eur J Med Chem, 2011).
Active and inactive are the calls of the source. The calls are words filed in the database; no cut-off is given here.

Tests used:
Homo sapiens = species: Homo sapiens; assay: Cytotoxicity against human SHG44 at 50 uM after 24 hrs by cell counting kit-8 assay; assay type: functional
Summary of the method: (§1)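 SHG-44 glioblastoma cells were maintained in DMEM with 10% FBS and penicillin/streptomycin at 37 °C under 5% CO2. They were seeded at 5000/well in DMEM with 1% FBS and grown overnight, then exposed for 24 h to compound (0.1–100 μM) or 0.1% DMSO vehicle. CCK-8 was added for 2 h at 37 °C and A450 read. Results were from triplicates, expressed as % of vehicle.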

[1] = Growth inhibition of human SHG44 at 10 uM after 24 hrs by cell counting kit-8 assay; assay type: functional; conditions: SHG-44, 24 h, read-out: GI; summary of the method: as §1
[2] = Antiproliferative activity against human SHG44 cells after 24 hrs by cell counting kit-8 assay; assay type: functional, cell-based; conditions: SHG-44, 24 h; summary of the method: as §1
SHG44 = assay: Antiproliferative activity against human SHG44 cells at 0.1 to 100 uM after 24 hrs by cell counting kit-8 assay; assay type: functional, cell-based; summary of the method: as §1

CCCCCCCCCCC[C@@H](O)[C@H](C)N [XETOAMINOL C]
Activity (Homo sapiens): Active | inhibition of growth at 10 µM [1]: 100% | IC50 [2]: 4.5 µM

CCC/C=C\CCCC[C@H](O)[C@@H](C)N
Activity (Homo sapiens): Active | Activity (SHG44): inactive

CCCCCCCCC[C@H](O)[C@@H](C)N
Activity (Homo sapiens): Active

CCCCCCCCC[C@H](O)[C@H](N)CO
Activity (Homo sapiens): Active | inhibition of growth at 10 µM [1]: 60% | IC50 [2]: 4.41 µM

CCCCCCCCC[C@@H](O)[C@H](C)N
Activity (Homo sapiens): Active | inhibition of growth at 10 µM [1]: 80% | IC50 [2]: 7.96 µM

CC(C)CCCCCCC[C@H](O)[C@@H](C)N
Activity (Homo sapiens): Active | Activity (SHG44): inactive
